From ChEMBL document CHEMBL1781932 (J Med Chem, 2011)
In brackets after ≈: the same amount, converted by molar mass.

Key:
Assay type in all cases: functional
[1] = tested on: Staphylococcus aureus; experiment: Antimicrobial activity against tetracycline-susceptible Staphylococcus aureus isolate 101 by CLSI dilution method
[2] = tested on: Staphylococcus aureus; experiment: Antimicrobial activity against methicillin-, tetracycline-resistant Staphylococcus aureus isolate 161 harboring tetM gene by CLSI dilution method
[3] = tested on: Staphylococcus aureus; experiment: Antimicrobial activity against tetracycline-resistant Staphylococcus aureus isolate 158 harboring tetK gene by CLSI dilution method
[4] = tested on: Enterococcus faecalis; experiment: Antimicrobial activity against tetracycline-susceptible Enterococcus faecalis isolate 103 by CLSI dilution method
How it was run: (§1)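 Broth microdilution per CLSI in fresh cation-adjusted Mueller Hinton broth, kept at 4 °C before testing, with defibrinated horse blood added as appropriate. Strains were from ATCC. MIC in µg/mL. Runs were accepted when comparator antibiotics against ATCC quality-control strains fell within recommended ranges.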

[5] = tested on: Streptococcus pneumoniae; experiment: Antimicrobial activity against tetracycline-resistant Streptococcus pneumoniae isolate 160 harboring tetM gene by CLSI dilution method
[6] = tested on: Escherichia coli; experiment: Antimicrobial activity against tetracycline-susceptible Escherichia coli isolate 107 by CLSI dilution method; how it was run: as §1
[7] = tested on: Escherichia coli; experiment: Antimicrobial activity against tetracycline-resistant Escherichia coli isolate 155 harboring tetA gene by CLSI dilution method
[8] = tested on: Acinetobacter baumannii; experiment: Antimicrobial activity against tetracycline-susceptible Acinetobacter baumannii isolate 110 by CLSI dilution method; how it was run: as §1
[9] = tested on: Pseudomonas aeruginosa; experiment: Antimicrobial activity against tetracycline-susceptible Pseudomonas aeruginosa isolate 111 by CLSI dilution method; how it was run: as §1
[10] = tested on: Enterobacter cloacae; experiment: Antimicrobial activity against tetracycline-susceptible Enterobacter cloacae isolate 108 by CLSI dilution method; how it was run: as §1
[11] = tested on: Klebsiella pneumoniae; experiment: Antimicrobial activity against tetracycline-susceptible Klebsiella pneumoniae isolate 109 by CLSI dilution method; how it was run: as §1
[12] = tested on: Klebsiella pneumoniae; experiment: Antimicrobial activity against tetracycline-resistant Klebsiella pneumoniae isolate 153 harboring tetA gene by CLSI dilution method
[13] = tested on: Streptococcus pneumoniae; experiment: Antimicrobial activity against tetracycline-susceptible Streptococcus pneumoniae isolate 106 by CLSI dilution method; how it was run: as §1
[14] = tested on: Enterococcus faecalis; experiment: Antimicrobial activity against tetracycline-resistant Enterococcus faecalis isolate 159 harboring […] gene by CLSI dilution method

Structure (SMILES)	MIC [1] [µg/mL]	MIC [2] [µg/mL]	MIC [3] [µg/mL]	MIC [4] [µg/mL]	MIC [5] [µg/mL]	MIC [6] [µg/mL]	MIC [7] [µg/mL]	MIC [8] [µg/mL]	MIC [9] [µg/mL]	MIC [10] [µg/mL]	MIC [11] [µg/mL]	MIC [12] [µg/mL]	MIC [13] [µg/mL]	MIC [14] [µg/mL]
COc1c2c(c(O)c3cc(F)ccc13)C(=O)C1=C(O)[C@]3(O)C(=O)C(C(N)=O)=C(O)[C@@H](N(C)C)[C@@H]3C[C@@H]1C2	0.125 (≈ 0.244 µM)	0.5 (≈ 0.976 µM)	0.125 (≈ 0.244 µM)	0.5 (≈ 0.976 µM)	8 (≈ 15.6 µM)	16 (≈ 31.2 µM)	16 (≈ 31.2 µM)	1 (≈ 1.95 µM)	> 32	> 32	32 (≈ 62.4 µM)	> 32		
CN(C)[C@@H]1C(O)=C(C(N)=O)C(=O)[C@@]2(O)C(O)=C3C(=O)c4c(cc5c(CN6CCC6)cccc5c4O)C[C@H]3C[C@@H]12	1 (≈ 1.87 µM)	4 (≈ 7.5 µM)	0.5 (≈ 0.937 µM)	2 (≈ 3.75 µM)	2 (≈ 3.75 µM)	8 (≈ 15 µM)	> 32	32 (≈ 60 µM)	> 32		16 (≈ 30 µM)	> 32	0.25 (≈ 0.469 µM)	
CN(C)[C@@H]1C(O)=C(C(N)=O)C(=O)[C@@]2(O)C(O)=C3C(=O)c4c(cc5ccc(CN6CCCC6)cc5c4O)C[C@H]3C[C@@H]12	0.5 (≈ 0.913 µM)	2 (≈ 3.65 µM)	0.25 (≈ 0.457 µM)	0.25 (≈ 0.457 µM)	0.125 (≈ 0.228 µM)	1 (≈ 1.83 µM)		1 (≈ 1.83 µM)	> 32	4 (≈ 7.3 µM)		4 (≈ 7.3 µM)	0.0625 (≈ 0.114 µM)	2 (≈ 3.65 µM)
CN(C)[C@@H]1C(O)=C(C(N)=O)C(=O)[C@@]2(O)C(O)=C3C(=O)c4c(cc5ccc(CN6CCC6)cc5c4O)C[C@H]3C[C@@H]12	0.5 (≈ 0.937 µM)	2 (≈ 3.75 µM)	0.5 (≈ 0.937 µM)	0.5 (≈ 0.937 µM)	0.25 (≈ 0.469 µM)	1 (≈ 1.87 µM)	8 (≈ 15 µM)		32 (≈ 60 µM)		4 (≈ 7.5 µM)	8 (≈ 15 µM)	0.125 (≈ 0.234 µM)	4 (≈ 7.5 µM)
CN(C)[C@@H]1C(O)=C(C(N)=O)C(=O)[C@@]2(O)C(O)=C3C(=O)c4c(c(F)c5ccc(CNC6CC6)cc5c4O)C[C@H]3C[C@@H]12		2 (≈ 3.63 µM)		0.5 (≈ 0.907 µM)		2 (≈ 3.63 µM)	8 (≈ 14.5 µM)	0.25 (≈ 0.453 µM)	> 32	4 (≈ 7.25 µM)	4 (≈ 7.25 µM)	8 (≈ 14.5 µM)	0.0625 (≈ 0.113 µM)	2 (≈ 3.63 µM)
CNC(=O)Oc1c2c(c(O)c3cc(CN4CCC4)ccc13)C(=O)C1=C(O)[C@]3(O)C(=O)C(C(N)=O)=C(O)[C@@H](N(C)C)[C@@H]3C[C@@H]1C2	8 (≈ 13.2 µM)			8 (≈ 13.2 µM)	4 (≈ 6.59 µM)	32 (≈ 52.8 µM)	> 32	> 32	> 32	> 32	> 32	> 32	1 (≈ 1.65 µM)	
CN(C)[C@@H]1C(O)=C(C(N)=O)C(=O)[C@@]2(O)C(O)=C3C(=O)c4c(cc5cc(N)ccc5c4O)C[C@H]3C[C@@H]12				4 (≈ 8.34 µM)	8 (≈ 16.7 µM)	> 32	> 32	16 (≈ 33.4 µM)	> 32	> 32	> 32	> 32	2 (≈ 4.17 µM)	
CN(C)CCOc1c2c(c(O)c3cc(CN4CCC4)ccc13)C(=O)C1=C(O)[C@]3(O)C(=O)C(C(N)=O)=C(O)[C@@H](N(C)C)[C@@H]3C[C@@H]1C2	4 (≈ 6.44 µM)	8 (≈ 12.9 µM)	4 (≈ 6.44 µM)	8 (≈ 12.9 µM)	2 (≈ 3.22 µM)	8 (≈ 12.9 µM)	> 32	> 32	> 32	16 (≈ 25.8 µM)	32 (≈ 51.6 µM)	> 32	1 (≈ 1.61 µM)	
CN(C)Cc1ccc2c(F)c3c(c(O)c2c1)C(=O)C1=C(O)[C@]2(O)C(=O)C(C(N)=O)=C(O)[C@@H](N(C)C)[C@@H]2C[C@@H]1C3	0.5 (≈ 0.927 µM)		0.25 (≈ 0.463 µM)	0.25 (≈ 0.463 µM)	8 (≈ 14.8 µM)		4 (≈ 7.41 µM)	0.5 (≈ 0.927 µM)	32 (≈ 59.3 µM)	4 (≈ 7.41 µM)	2 (≈ 3.71 µM)	4 (≈ 7.41 µM)	0.0156 (≈ 0.0289 µM)	1 (≈ 1.85 µM)
COc1c2c(c(O)c3cc(CNC(C)(C)C)ccc13)C(=O)C1=C(O)[C@]3(O)C(=O)C(C(N)=O)=C(O)[C@@H](N(C)C)[C@@H]3C[C@@H]1C2	0.25 (≈ 0.431 µM)		0.25 (≈ 0.431 µM)	0.25 (≈ 0.431 µM)	0.5 (≈ 0.863 µM)	1 (≈ 1.73 µM)	8 (≈ 13.8 µM)	2 (≈ 3.45 µM)	16 (≈ 27.6 µM)			8 (≈ 13.8 µM)	0.0156 (≈ 0.0269 µM)	
